By LD50 is commonly meant the dose expected to kill half of the subjects tested.

The test system of series [1] is Mus musculus. Put plainly: Hypothermia in mice after perorla administration. Type of series: functional. The method, boiled down: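 Groups of three CFW mice were dosed orally. Rectal temperature was taken 15 min, 2.5 h and 5 h after dosing. Mean changes from each group's mean initial temperature were summed as a "temperature index". ED_min is the minimum dose (mg/kg) giving an index at least 5 lower than the control group.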

A short description of series [2]: Lethal dose in mice after perorla administration. Type of series: toxicity, organism-based. The conditions noted are these: mouse, in vivo, po. The method, boiled down: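 CFW albino mice (19–21 g), groups of three, given oral doses up to 800 mg/kg as solution or suspension. Mortality and gross behavioural changes observed over 48 h; LD50 approximated from the outcome.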

The subject of series [3] is Rattus norvegicus. Put plainly: Compound was evaluated for its ability to block conditioned avoidance response (CAR) in rats; Dose administered perorally is 20 mg/kg; 26-30% block. Type of series: functional. The conditions noted are these: route oral.
Series [4] concerns Rattus norvegicus. Nature of the series: compound was evaluated for its ability to produce catalepsy activity in rats; Dose administered perorally is 20 mg/kg. Type of series: functional. The conditions noted are these: route oral. The method, boiled down: (§1)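 Groups of eight Lilly Wistar rats (180–190 g) were dosed orally and checked at 0.5, 1, 1.5, 2, 3, 4 and 5 h. Front paws were placed on a 1.5-cm rod 7 cm above the table, and posture was timed up to 20 min. Release within 10 s counted as noncataleptic. Each rat was scored 0–5 by hold time. Maximum scores per animal were summed, giving a group maximum of 40.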

Series [5] deals with Rattus norvegicus. Nature of the series: Compound was evaluated for its ability to block conditioned avoidance response (CAR) in rats; Dose administered perorally is 50 mg/kg; 76-99% block. Type of series: functional. The conditions noted are these: route oral.
The species named for series [6] is Rattus norvegicus. Put plainly: compound was evaluated for its ability to produce catalepsy activity in rats. Type of series: functional. The method, boiled down:
as §1

The test system of series [7] is Rattus norvegicus. Nature of the series: Compound was evaluated for its ability to block conditioned avoidance response (CAR) in rats; Dose administered perorally is 1.25 mg/kg; 51-75% block. Type of series: functional. The conditions noted are these: route oral.

Structures are written as SMILES. A value given as a limit tells only on which side of the number the result lay.

Turning to `CN1CCN(C2=Nc3cc(F)ccc3Nc3cscc32)CC1`, the EDmin in series [1] was found to be 6.25 mg/kg. This molecule also yielded an LD50 in series [2] of 100 mg/kg. For the same molecule, the Activity in series [3] and in series [4] was 1 throughout.
In series [1], `CN1CCN(C2=Nc3cc(Cl)c(Cl)cc3Nc3cscc32)CC1` returned an EDmin of 25 mg/kg. The molecule further gave an LD50 in series [2] of 400 mg/kg. Moreover, the Activity in series [5] was found to be 4; in series [6] it was 1.
Take `O=C(CCCN1CCC(O)(c2ccc(Cl)cc2)CC1)c1ccc(F)cc1` [HALOPERIDOL]: in series [1], the EDmin was determined as 3 mg/kg. The molecule further showed a median lethal dose (LD50) in series [2] greater than 100 mg/kg. In addition, the Activity in series [7] and in series [6] was 3 each time.

Source of the values: ChEMBL document CHEMBL1121490, “10-Piperazinyl-4H-theino[3,2-b][1,5]- and -[3,4-b][1,5]benzodiazepines as potential neuroleptics” (J Med Chem, 1980).
